From ChEMBL document CHEMBL3244142, “Antifungal properties of 2-bromo-3-fluorosuccinic acid esters and related compounds” (1977)
The source made the active and inactive calls.

How the values were obtained:
[1] = tested on: Mucor mucedo; test: Antifungal activity against Mucor mucedo ATCC 7941 at <100 ug/ml at pH 7 after 20 h in presence of 10% beef serum
[2] = tested on: Trichophyton mentagrophytes; test: Antifungal activity against Trichophyton mentagrophytes ATCC 9129 at <100 ug/ml at pH 7 after 5 days in presence of 10% beef serum; format: functional, organism-based
Summary of the method: (§1)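 Agar-dilution MIC in Sabouraud dextrose agar at pH 5.6 or 7.0, with or without 10% beef serum. Plates were incubated at 28 °C for 5 days. MIC is the lowest concentration (µg/mL) giving 100% inhibition. Steps were 1 µg/mL up to 10, 2 µg/mL from 10–20, and 10 µg/mL from 20–100; 100 µg/mL was the top level, and no inhibition there is scored as >100.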

[3] = tested on: Mucor mucedo; test: Antifungal activity against Mucor mucedo ATCC 7941 at <100 ug/ml at pH 5.6 after 20 h in absence of 10% beef serum
[4] = tested on: Candida albicans; test: Antifungal activity against Candida albicans ATCC 10231 at <100 ug/ml at pH 7 after 20 h in presence of 10% beef serum
[5] = tested on: Candida albicans; test: Antifungal activity against Candida albicans ATCC 10231 at <100 ug/ml at pH 5.6 after 20 h in absence of 10% beef serum
[6] = tested on: Mucor mucedo; test: Antifungal activity against Mucor mucedo ATCC 7941 at <100 ug/ml at pH 7 after 20 h in absence of 10% beef serum
[7] = tested on: Aspergillus niger; test: Antifungal activity against Aspergillus niger ATCC 1004 at <100 ug/ml at pH 5.6 after 5 days in absence of 10% beef serum; format: functional, organism-based
Summary of the method: as §1

[8] = tested on: Trichophyton mentagrophytes; test: Antifungal activity against Trichophyton mentagrophytes ATCC 9129 at <100 ug/ml at pH 7 after 5 days in absence of 10% beef serum; format: functional, organism-based
Summary of the method: as §1

[9] = tested on: Aspergillus niger; test: Antifungal activity against Aspergillus niger ATCC 1004 at <100 ug/ml at pH 5.6 after 5 days in presence of 10% beef serum; format: functional, organism-based
Summary of the method: as §1

[10] = tested on: Aspergillus niger; test: Antifungal activity against Aspergillus niger ATCC 1004 at <100 ug/ml at pH 7 after 5 days in absence of 10% beef serum; format: functional, organism-based
Summary of the method: as §1

[11] = tested on: Trichophyton mentagrophytes; test: Antifungal activity against Trichophyton mentagrophytes ATCC 9129 at <100 ug/ml at pH 5.6 after 5 days in absence of 10% beef serum; format: functional, organism-based
Summary of the method: as §1

[12] = tested on: Mucor mucedo; test: Antifungal activity against Mucor mucedo ATCC 7941 at <100 ug/ml at pH 5.6 after 20 h in presence of 10% beef serum
[13] = tested on: Candida albicans; test: Antifungal activity against Candida albicans ATCC 10231 at <100 ug/ml at pH 5.6 after 20 h in presence of 10% beef serum
[14] = tested on: Candida albicans; test: Antifungal activity against Candida albicans ATCC 10231 at <100 ug/ml at pH 7 after 20 h in absence of 10% beef serum
[15] = tested on: Aspergillus niger; test: Antifungal activity against Aspergillus niger ATCC 1004 at <100 ug/ml at pH 7 after 5 days in presence of 10% beef serum; format: functional, organism-based
Summary of the method: as §1

[16] = tested on: Trichophyton mentagrophytes; test: Antifungal activity against Trichophyton mentagrophytes ATCC 9129 at <100 ug/ml at pH 5.6 after 5 days in presence of 10% beef serum; format: functional, organism-based
Summary of the method: as §1

Measured: inhibition

CCCCCCOC(=O)/C=C/C(=O)OCCCCCC
inactive: [1] | [2] | [3] | [4] | [5] | [6] | [7] | [8] | [9] | [10] | [11] | [12] | [13] | [14] | [15] | [16]

O=c1[nH]cc(F)c(=O)[nH]1
inactive: [1] | [2] | [3] | [4] | [5] | [6] | [7] | [8] | [9] | [10] | [11] | [12] | [13] | [14] | [15] | [16]

CCCCCCOC(=O)[C@H](F)[C@@H](Br)C(=O)OCCCCCC (relative stereo)
inactive: [1] | [2] | [3] | [4] | [5] | [6] | [7] | [8] | [9] | [10] | [11] | [12] | [13] | [14] | [15] | [16]

COC(=O)/C=C/CC(=O)OC
inactive: [1] | [2] | [3] | [4] | [5] | [6] | [7] | [8] | [9] | [10] | [11] | [12] | [13] | [14] | [15] | [16]

CCCCCCOC(=O)/C=C\C(=O)OCCCCCC
inactive: [1] | [2] | [3] | [4] | [5] | [6] | [7] | [8] | [9] | [10] | [11] | [12] | [13] | [14] | [15] | [16]
